Screening data as filed in PubChem BioAssay.
Beta apoptosis = inhibitors of cytokine-induced beta cell apoptosis, primary screen, luminescence; hit rate 0.8% among 300,000; INS-1E cytokine-induced death, ATP luminescence, 48 h; percent of positive-control rescue, neutral wells zero; protection from apoptosis, % (test concentration not listed);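 active = Every replicate reaches about 75%, or at least half do and their mean reaches it too, limit read from the data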;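 note: higher means more ATP so stronger rescue from cytokine killing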
PfHsp90 set2 = growth inhibition of PfHsp90-expressing yeast, primary screen, antimalarial PfHsp90 inhibitor project, S. cerevisiae, BacTiter-Glo luminescence, single point, set 2. BacTiter-Glo ATP, 48 h; yeast lacking PDR1 and PDR3 efflux regulators. inhibition, % at 9.4 µM. hit rate 0.32% among 310,000. AID 504621, 2011;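 active = every replicate shows inhibition above about 80%, whatever the replicate mean, limit read from the data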
HIF act = HIF pathway transcriptional activators, primary screen, cell-based, U2OS HRE-luciferase, luminescence; U2OS HRE-luciferase reporter; normalized: DMSO 0%, desferrioxamine 100%; activation, % at 7.5 µM (by protocol); hit rate 0.32% among 300,000; AID 1910, 2009;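 active = mean activation of at least 10% of the iron chelator positive control signal, with at least half of replicates also reaching 10%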
T cruzi repl = inhibitors of intracellular T. cruzi growth, primary screen, luminescence, NIH3T3 host cells; T. cruzi beta-gal in NIH3T3, 90 h; inhibition, % (no concentration beside the values); hit rate 1.4% among 300,000; AID 1885, 2009;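 active = mean inhibition across valid replicates above about 55%, limit read from the data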;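 note: signal also drops with host cell toxicity which is not excluded here; higher percent means less beta-gal luminescence so fewer parasites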
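System – NIH/3T3 host cells with β-galactosidase reporter T. cruzi · Doses – single 50 nL compound addition per well in DMSO · Reagent – 5000 T. cruzi trypomastigotes/well · Medium – Low-serum DMEM with 2% FBS · Timing – ≥90 h infection period, 3 h prior cell attachment · Evaluation – parasite load inhibition, % · Technique – GalScreen luminescence, 60 min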
SKKanGAS inh = S. pyogenes SKKanGAS growth inhibitors in kanamycin, primary screen, streptokinase expression inhibitor project, SKKanGAS strain, BacTiter-Glo luminescence; 6 h; inhibition, % at 7.5 µM; hit rate 1.3% among 300,000; AID 1662, 2009;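 active = mean replicate score, as percent of positive control median, at least 50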;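 note: strain carries kanamycin resistance gene driven by streptokinase promoter and grows in 40 µg/ml kanamycin; loss of luminescence reflects streptokinase promoter inhibition or plain growth inhibition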
CSC inhib = cancer stem cell viability inhibitors, primary screen, luminescence. cancer stem cell-like cells viability. inhibition, % at 7.5 µM. hit rate 1.1% among 300,000. AID 2717, 2010; in the data active = inhibition above about 75%; tested in HMLE shEcad cells
Large screens that a line does not name were inactive. Compounds with a hit are over-represented: about 3.6% of the library has one in this group of screens.

Cc1cccc(NNC(=O)C(=O)NNc2cccc(C)c2)c1	CSC inhib 92.8
O=C(N/N=C/c1c(O)ccc2ccccc12)c1cccnc1	Beta apoptosis 96, HIF act 83, T cruzi repl 66, CSC inhib inconclusive
Cc1ccc(N(CC(=O)Nc2cc(C)cc(C)c2)S(=O)(=O)c2c(C)noc2C)cc1	Beta apoptosis 102
COC(=O)C1=C(C)N(Cc2ccccc2)C(=NCc2cccc(Cl)c2)N[C@H]1c1ccccc1	CSC inhib 122 (no result: HIF act, T cruzi repl, SKKanGAS inh)
O=S(=O)(c1ccc(Br)cc1)N1CCC2(CC1)OCCO2	none
Cc1c(CCC(=O)O)c(=O)oc2cc3occ(-c4ccc(F)cc4)c3cc12	none (no result: PfHsp90 set2)
CC(=O)N1CCOc2ccc(S(=O)(=O)N(C)c3cccc(C)c3)cc21	none
O=C(CNCCc1ccc(Cl)cc1)Nc1ccc(C(=O)N2CCCCC2)cc1	T cruzi repl 62
O=C(COc1ccc([N+](=O)[O-])cc1)Nc1cccc2nsnc12	none
Cc1cc(C)nc(Nc2nc3ccccc3o2)n1	none
CCCC(=O)NC(c1ccc(C(C)C)cc1)c1ccc2cccnc2c1O (centres undefined)	HIF act 119.2, T cruzi repl 56.8, SKKanGAS inh 84.2, CSC inhib 99.4 (no result: Beta apoptosis)
CCCCn1c(N)c(N(CC)C(=O)C2CCC2)c(=O)[nH]c1=O	none (no result: HIF act, T cruzi repl, SKKanGAS inh, CSC inhib)
N#Cc1cn(Cc2ccncc2)c(=O)[nH]c1=O	none
CC(=O)Nc1nc2ccccc2n1Cc1ccccc1C	none (no result: CSC inhib)
COc1ccc(-c2cc(C3CCN(Cc4ccc([N+](=O)[O-])cc4)CC3)[nH]n2)cc1	T cruzi repl 85.1
CCN1C[C@@H]2[C@@H]3C(=O)N(Cc4ccccc4)C(=O)[C@@H]3[C@](CC)(C1=O)N2C(=O)c1ccc(Cl)c(Cl)c1	none (no result: Beta apoptosis, HIF act, T cruzi repl, SKKanGAS inh, CSC inhib)
C=CCOC(=O)C(C#N)c1nc2ccccc2nc1N1CCN(Cc2ccc3c(c2)OCO3)CC1 (centres undefined)	T cruzi repl 57
Cc1cc(C)c2sc(N(CCCN(C)C)C(=O)c3ccc(S(=O)(=O)N(C)Cc4ccccc4)cc3)nc2c1	none (no result: Beta apoptosis)
O=C(NCC(O)c1ccccc1)c1cccs1 (centres undefined)	none (no result: Beta apoptosis, CSC inhib)
O=C(CN1CCN(c2cccc(Cl)c2)CC1)Nc1ccc([N+](=O)[O-])cc1C(=O)Nc1ccccc1F	T cruzi repl 64.9
CCOC(=O)c1[nH]c(C)c(C(=O)OCC(=O)NC(=O)NC(C)(C)C)c1C	none
CN(Cc1ccccc1)C(=O)c1cc2ccccc2o1	none
COc1nc(SC)nc(Cl)c1Cc1ccc(OC(C)C)cc1	none
O=C(Nc1ccc2nc(-c3ccc(Br)o3)[nH]c2c1)c1cccs1	T cruzi repl 68.5 (no result: PfHsp90 set2)
CC(=O)N1C[C@H]2CON(C)[C@H]2C[C@H]1c1cccc(-c2ccccc2C)c1	none (no result: Beta apoptosis, HIF act, T cruzi repl, SKKanGAS inh, CSC inhib)
Cc1cc(C)c2sc(N(CCCN(C)C)C(=O)CN3C(=O)c4ccccc4C3=O)nc2c1	none
Cc1onc(-c2ccccc2)c1C(=O)NNC(=S)NC(=O)/C=C/c1cccs1	SKKanGAS inh 95
CCCCCn1c(=O)[nH]c2cc(C(=O)NCCCN(C)Cc3ccccc3)ccc2c1=O	T cruzi repl 58
O=C(O)c1ccc(N/N=C/c2ccc(OC(=O)c3cccc(Cl)c3)cc2)cc1	SKKanGAS inh 57
N#C/C(=C\c1ccccc1[N+](=O)[O-])C(=O)NCc1ccccc1	none
Cc1noc(C)c1S(=O)(=O)N(CC(=O)NC1CCCC1)c1ccc(C(C)C)cc1	none
COc1ccc(S(=O)(=O)CCc2nnc(NC(=O)c3ccc(F)cc3)s2)cc1	none
Cc1ccc(NC(=O)CCC(=O)N/N=C/c2cc([N+](=O)[O-])ccc2O)cc1	none
O=C(Nc1nc2c(F)cc(F)cc2s1)c1ccc([N+](=O)[O-])o1	CSC inhib 96
COCCN(C(=O)c1ccc(C)c(S(=O)(=O)N2CCOCC2)c1)c1c(N)n(CC(C)C)c(=O)[nH]c1=O	none (no result: Beta apoptosis, HIF act, T cruzi repl, SKKanGAS inh, CSC inhib)
CC(OC(=O)c1cc(S(=O)(=O)N2CCOCC2)ccc1Br)C(=O)N1CCOCC1 (centres undefined)	none (no result: HIF act, T cruzi repl, SKKanGAS inh, CSC inhib)
C/C(=N\NC(=O)CN1CCCCC1)c1ccccc1O	HIF act 13
C/C(=N\NC(=S)NCc1ccccc1)c1cccc(Br)c1	SKKanGAS inh 56.2
C/C(=N\NC(=S)NCC(C)(C)C)c1cc(F)cc(F)c1O	SKKanGAS inh 90.2
Oc1ccc(/C=N/n2c3ccccc3c3ccccc32)cc1	SKKanGAS inh 71
Cc1ccc2sc(NNC(=O)c3cc(=O)c4ccccc4o3)nc2c1C	SKKanGAS inh 86 (no result: Beta apoptosis)
CCCCN(C)CCNC(=O)c1ccc(Cn2c(=S)[nH]c3ccc(Br)cc3c2=O)cc1	T cruzi repl 77 (no result: PfHsp90 set2)
Cc1cccc2sc(NNC(=O)c3cc(=O)c4ccccc4o3)nc12	SKKanGAS inh 85
Cc1nn(C)c(Cl)c1CN1CCCC(CCC(=O)NCc2ccccc2F)C1 (centres undefined)	T cruzi repl 59.8
Cc1cc(C)cc(N2C(=O)c3nccnc3C2=O)c1	none
CC(C)(C)C(=O)N1CCN(c2ccc([N+](=O)[O-])cc2Cl)CC1	none
Cc1ccc(C(C)C)c(OCC(=O)OCC(=O)NC2CCS(=O)(=O)C2)c1 (centres undefined)	none (no result: PfHsp90 set2)
CCOc1ccccc1C1C(C(=O)OC)=C(N)OC2=C1C(=O)CCC2 (centres undefined)	none (no result: Beta apoptosis, CSC inhib)
Cc1ccc(S(=O)(=O)NCCC(=O)N2CC(C)OC(C)C2)cc1C (centres undefined)	none
C=CCc1cc(Cl)ccc1OCCn1ccnc1	none
CN(C)CCN(C(=O)c1ccc(N2C(=O)CCC2=O)cc1)c1nc2cc3c(cc2s1)OCO3	T cruzi repl 57
O=[N+]([O-])c1ccc(N2CCN(C(=S)Nc3ccc(F)cc3)CC2)cc1	Beta apoptosis 76.3
Clc1ccccc1CN(Cc1ccco1)Cc1nnnn1C1CCCC1	PfHsp90 set2 85
N#Cc1ccccc1COC(=O)CCCC1=NS(=O)(=O)c2ccccc2N1	none
COc1cccc(CC(=O)NNC(=O)CN(C)S(=O)(=O)c2ccc(C)cc2)c1	none (no result: HIF act, T cruzi repl, SKKanGAS inh)
O=[N+]([O-])c1ccc(-c2ccn[nH]2)o1	T cruzi repl 68.1
C/C(=N\NC(=O)C(C)Oc1ccc([N+](=O)[O-])cc1)c1ccccn1 (centres undefined)	Beta apoptosis 90, T cruzi repl inconclusive (no result: PfHsp90 set2)
COc1ccc(NC(=O)N(C)C[C@@H]2Oc3ccc(NC(=O)NC(C)C)cc3CC(=O)N([C@H](C)CO)C[C@@H]2C)cc1	none (no result: HIF act, T cruzi repl, SKKanGAS inh, CSC inhib)
CC(/C=N/Nc1nncc(=O)[nH]1)=C\c1ccccc1	none
CCCCSc1nc(N)c(C#N)c(-c2cccs2)c1C#N	none
